{"source": "ChEMBL document CHEMBL2311264", "about": "“Synthesis and anticancer activity of heteroaromatic linked 4β-amido podophyllotoxins as apoptotic inducing agents” (Bioorg Med Chem Lett, 2013)", "key": {"[1]": {"test_system": "A549", "test": "Induction of apoptosis in human A549 cells assessed as increase in caspase3 activity at 3 uM after 48 hrs relative to control", "format": "functional", "outline": "(§1)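 A-549 cells were seeded at 2.5 × 10^6/well and treated 48 h alongside etoposide, then scraped and lysed on ice. Supernatant was mixed with 2X assay buffer and Ac-DEVD-AFC substrate for 1 h. Fluorescence (ex 400, em 505 nm) was read every 5 min, normalized to Bradford protein and expressed as fold over control. Two experiments, each in triplicate.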"}, "[2]": {"test_system": "A549", "test": "Induction of apoptosis in human A549 cells assessed as increase in caspase3 activity at 1 uM after 48 hrs relative to control", "format": "functional", "outline": "as §1"}, "[3]": {"test_system": "A549", "test": "Induction of apoptosis in human A549 cells assessed as increase in fluorescence at 1 uM after 24 hrs by Hoechst staining method relative to control", "format": "functional, cell-based", "outline": "(§2)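 Cells were seeded at 10,000 per coverslip and grown 24 h, then treated 24 h. Vehicle control was 0.001% DMSO; etoposide was the standard. Hoechst at […] with 4% paraformaldehyde was added for 30 min at 37 °C. Random fields were imaged by fluorescence microscopy and apoptotic cells scored manually by cytoplasmic condensation, apoptotic bodies, nuclear fragmentation and relative fluorescence.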"}, "[4]": {"test_system": "A549", "test": "Induction of apoptosis in human A549 cells assessed as increase in fluorescence at 3 uM after 24 hrs by Hoechst staining method relative to control", "format": "functional, cell-based", "outline": "as §2"}, "[5]": {"test_system": "A549", "test": "Induction of apoptosis in human A549 cells assessed as nuclear fragmentation at 3 uM after 24 hrs by Hoechst staining method", "format": "functional, cell-based", "outline": "as §2"}, "[6]": {"test_system": "A549", "test": "Induction of apoptosis in human A549 cells assessed as nuclear fragmentation at 1 uM after 24 hrs by Hoechst staining method", "format": "functional, cell-based", "outline": "as §2"}, "[7]": {"test_system": "A549", "test": "Induction of apoptosis in human A549 cells assessed as apoptotic bodies at 3 uM after 24 hrs by Hoechst staining method", "format": "functional, cell-based", "outline": "as §2"}, "[8]": {"test_system": "A549", "test": "Induction of apoptosis in human A549 cells assessed as apoptotic bodies at 1 uM after 24 hrs by Hoechst staining method", "format": "functional, cell-based", "outline": "as §2"}, "[9]": {"test_system": "A549", "test": "Induction of apoptosis in human A549 cells assessed as cytoplasmic condensation at 3 uM after 24 hrs by Hoechst staining method", "format": "functional, cell-based", "outline": "as §2"}, "[10]": {"test_system": "A549", "test": "Induction of apoptosis in human A549 cells assessed as cytoplasmic condensation at 1 uM after 24 hrs by Hoechst staining method", "format": "functional, cell-based", "outline": "as §2"}, "[11]": {"test_system": "A549", "test": "Induction of apoptosis in human A549 cells assessed as DNA fragmentation at 3 uM after 48 hrs by agarose gel electrophoretic analysis", "format": "functional, cell-based", "outline": "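Cells were seeded at 1 × 10^6/well and grown 48 h, then treated 48 h. Cells were pelleted and lysed. Lysate was given SDS and RNase-A at 56 °C for 2 h, then proteinase K at 37 °C for 2 h. DNA was precipitated with ammonium acetate and cold ethanol, washed with 80% ethanol and dissolved in TE. Laddering was read on 2% agarose gel in TE; 50 bp marker.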"}, "[12]": {"test_system": "A549", "test": "Induction of cell cycle arrest in human A549 cells assessed as G2/M phase cells at 3 uM by FACS analysis (reference value: 9.89%)", "format": "functional"}, "[13]": {"test_system": "A549", "test": "Induction of cell cycle arrest in human A549 cells assessed as G2/M phase cells at 1 uM by FACS analysis (reference value: 9.89%)", "format": "functional"}, "[14]": {"test_system": "A549", "test": "Induction of cell cycle arrest in human A549 cells assessed as S phase cells at 3 uM by FACS analysis (reference value: 3.69%)", "format": "functional"}, "[15]": {"test_system": "A549", "test": "Induction of cell cycle arrest in human A549 cells assessed as S phase cells at 1 uM by FACS analysis (reference value: 3.69%)", "format": "functional"}, "[16]": {"test_system": "A549", "test": "Induction of cell cycle arrest in human A549 cells assessed as G1 phase cells at 3 uM by FACS analysis (reference value: 85.33%)", "format": "functional"}, "[17]": {"test_system": "A549", "test": "Induction of cell cycle arrest in human A549 cells assessed as G1 phase cells at 1 uM by FACS analysis (reference value: 85.33%)", "format": "functional"}, "[18]": {"test_system": "A549", "test": "Induction of cell cycle arrest in human A549 cells assessed as sub G1 phase cells at 3 uM by FACS analysis (reference value: 1.08%)", "format": "functional"}, "[19]": {"test_system": "A549", "test": "Induction of cell cycle arrest in human A549 cells assessed as sub G1 phase cells at 1 uM by FACS analysis (reference value: 1.08%)", "format": "functional"}, "[20]": {"test_system": "HeLa", "test": "Cytotoxicity against human HeLa cells […] by MTT assay", "format": "functional, cell-based"}, "[21]": {"test_system": "ACHN", "test": "Cytotoxicity against human ACHN cells […] by MTT assay", "format": "functional, cell-based"}, "[22]": {"test_system": "B16", "test": "Cytotoxicity against mouse B16 cells […] by MTT assay", "format": "functional, cell-based"}, "[23]": {"test_system": "HT-29", "test": "Cytotoxicity against human HT-29 cells after 72 hrs by MTT assay", "format": "functional, cell-based", "settings": "HT-29, 72 h"}, "[24]": {"test_system": "A549", "test": "Cytotoxicity against human A549 cells […] by MTT assay", "format": "functional, cell-based"}}, "note": "Active and inactive are the calls of the source. No cut-off for these calls is given here."}
{"smiles": "COc1cc([C@@H]2c3cc4c(cc3[C@@H](NC(=O)c3cc(-c5ccc(Cl)c(Cl)c5)[nH]n3)[C@H]3COC(=O)[C@H]23)OCO4)cc(OC)c1OC", "values": [{"measurement": "fold change (FC)", "setting": "[1]", "result": 6}, {"measurement": "fold change (FC)", "setting": "[2]", "result": 4}, {"measurement": "Activity", "setting": "[3]", "result": "Active"}, {"measurement": "Activity", "setting": "[4]", "result": "Active"}, {"measurement": "Activity", "setting": "[5]", "result": "Active"}, {"measurement": "Activity", "setting": "[6]", "result": "Active"}, {"measurement": "Activity", "setting": "[7]", "result": "Active"}, {"measurement": "Activity", "setting": "[8]", "result": "Active"}, {"measurement": "Activity", "setting": "[9]", "result": "Active"}, {"measurement": "Activity", "setting": "[10]", "result": "Active"}, {"measurement": "Activity", "setting": "[11]", "result": "Active"}, {"measurement": "Activity", "setting": "[12]", "result": 61.28, "unit": "%"}, {"measurement": "Activity", "setting": "[13]", "result": 27.68, "unit": "%"}, {"measurement": "Activity", "setting": "[14]", "result": 8.96, "unit": "%"}, {"measurement": "Activity", "setting": "[15]", "result": 2.27, "unit": "%"}, {"measurement": "Activity", "setting": "[16]", "result": 27.71, "unit": "%"}, {"measurement": "Activity", "setting": "[17]", "result": 63.35, "unit": "%"}, {"measurement": "Activity", "setting": "[18]", "result": 2.05, "unit": "%"}, {"measurement": "Activity", "setting": "[19]", "result": 6.77, "unit": "%"}, {"measurement": "IC50", "setting": "[20]", "result": 9.3, "unit": "µM"}, {"measurement": "IC50", "setting": "[21]", "result": 15.9, "unit": "µM"}, {"measurement": "IC50", "setting": "[22]", "result": 9.5, "unit": "µM"}, {"measurement": "IC50", "setting": "[23]", "result": 7.1, "unit": "µM"}, {"measurement": "IC50", "setting": "[24]", "result": 2.1, "unit": "µM"}]}
